# Test results: ChEMBL document CHEMBL4359890, “Design, synthesis of oleanolic acid-saccharide conjugates using click chemistry methodology and study of their anti-influenza activity” (Eur J Med Chem, 2019)
# The source made the active and inactive calls. The calls are words filed in the database; no cut-off is given here.
# What was measured:
# [1] = test system: MDCK; assay: Cytotoxicity against dog MDCK cells assessed as reduction in cell viability at 100 uM measured after 40 hrs by Celltiter-Glo assay; format: cell-based, Canis lupus familiaris
# How it was run: (§1)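 Uninfected MDCK cells were grown overnight in 96-well plates with 1% FBS. They were then exposed to increasing compound concentrations, or to a single 100 μM screen, for 40 h, and viability was read by CellTiter-Glo. CC50 is the concentration causing 50% death of uninfected cells.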
# [2] = test system: Influenza A virus; assay: Antiviral activity against Influenza A virus A/WSN/33 infected in MDCK cells assessed as reduction in virus-induced cytopathic effect at 100 uM after 40 hrs by Celltiter-Glo assay relative to control; format: functional; details: A/WSN/33, MDCK
# How it was run: (§2)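 This was a single-concentration screen at 100 μM in MDCK cells infected with A/WSN/33 at MOI 0.1. CPE protection was read by CellTiter-Glo after 40 h of incubation. The inhibition rate was expressed relative to 1% DMSO (final) negative control, with oseltamivir phosphate as the positive control. Experiments were run in triplicate.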
# [3] = test system: Influenza B virus; assay: Antiviral activity against Influenza B virus B/Sichuan/531/2018(BV) infected in MDCK cells assessed as inhibition of virus-induced cytopathic effect after 40 hrs by Celltiter-Glo assay; format: functional, organism-based
# How it was run: (§3)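 MDCK cells were seeded in 96-well plates, left overnight, then infected with influenza virus at MOI 0.1 and treated with the compound. After 40 h, viability was read by CellTiter-Glo luminescence. 1% DMSO (final) served as the negative control and oseltamivir phosphate as the positive control. IC50 is the concentration that inhibits virus-induced CPE by 50%, taken from dose-response curves in replicate independent experiments.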
# [4] = test system: Influenza B virus; assay: Antiviral activity against Influenza B virus B/Massachusetts/2/2012(BV) infected in MDCK cells assessed as inhibition of virus-induced cytopathic effect after 40 hrs by Celltiter-Glo assay; format: functional, organism-based; how it was run: as §3
# [5] = Selectivity index, ratio of CC50 for MDCK cells to IC50 for influenza A virus A/WSN/33; format: toxicity; details: dog, read-out: Ratio CC50/IC50
# How it was run: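 SI was calculated as CC50 (uninfected MDCK, 40 h CellTiter-Glo) divided by IC50 (50% inhibition of A/WSN/33 replication in MDCK, MOI 0.1, 40 h CellTiter-Glo).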
# [6] = Cytotoxicity against dog MDCK cells assessed as reduction in cell viability measured after 40 hrs by Celltiter-Glo assay; format: cell-based, Canis lupus familiaris; how it was run: as §1
# [7] = test system: Influenza B virus; assay: Antiviral activity against Influenza B virus B/Yamagata/16/88(BY) infected in MDCK cells assessed as inhibition of virus-induced cytopathic effect after 40 hrs by Celltiter-Glo assay; format: functional, organism-based; how it was run: as §3
# [8] = test system: Influenza A virus; assay: Antiviral activity against Influenza A virus A/WSN/33 assessed as inhibition of virus-induced cytopathic effect after 40 hrs by Celltiter-Glo assay; format: functional, organism-based; details: A/WSN/33, 40 h; how it was run: as §3
# [9] = test system: Influenza A virus; assay: Antiviral activity against Influenza A virus A/Victoria/361/2011(H3N2) infected in MDCK cells assessed as inhibition of virus-induced cytopathic effect after 40 hrs by Celltiter-Glo assay; format: functional, organism-based; how it was run: as §3
# [10] = test system: Influenza A virus; assay: Antiviral activity against Influenza A virus A/WSN/33 infected in MDCK cells assessed as reduction in virus-induced cytopathic effect at 100 uM after 40 hrs by Celltiter-Glo assay; format: functional, organism-based; how it was run: as §2
# [11] = Cytotoxicity against dog MDCK cells assessed as cell viability at 100 uM measured after 40 hrs by Celltiter-Glo assay relative to control; format: cell-based, Canis lupus familiaris; details: read-out: Activity; how it was run: as §1
smiles,measurement,setting,value
CC1(C)CC[C@]2(C(=O)NCc3cn([C@H]4O[C@H](CO)[C@@H](O)[C@H](O)[C@@H]4O)nn3)CC[C@]3(C)C(=CC[C@@H]4[C@@]5(C)CC[C@H](O)C(C)(C)[C@@H]5CC[C@]43C)[C@@H]2C1,Activity,[1],Non-Toxic
CC(=O)O[C@@H]1[C@@H](OC(C)=O)[C@H](n2cc(CNC(=O)[C@]34CCC(C)(C)C[C@H]3C3=CC[C@@H]5[C@@]6(C)CC[C@H](O)C(C)(C)[C@@H]6CC[C@@]5(C)[C@]3(C)CC4)nn2)OC[C@@H]1OC(C)=O,Activity,[1],Non-Toxic
CC1(C)CC[C@]2(C(=O)NCc3cn([C@@H]4O[C@H](CO)[C@@H](O[C@@H]5O[C@H](CO)[C@H](O)[C@H](O)[C@H]5O)[C@H](O)[C@H]4O)nn3)CC[C@]3(C)C(=CC[C@@H]4[C@@]5(C)CC[C@H](O)C(C)(C)[C@@H]5CC[C@]43C)[C@@H]2C1,Activity,[1],Non-Toxic
CC1(C)CC[C@]2(C(=O)NCc3cn([C@@H]4OC[C@@H](O)[C@H](O)[C@H]4O)nn3)CC[C@]3(C)C(=CC[C@@H]4[C@@]5(C)CC[C@H](O)C(C)(C)[C@@H]5CC[C@]43C)[C@@H]2C1,inhibition at 100 µM,[2],75%
same,Activity,[1],Toxic
CCOC(=O)C1=C[C@@H](OC(CC)CC)[C@H](NC(C)=O)[C@@H](N)C1 [OSELTAMIVIR PHOSPHATE],IC50,[3],> 100 µM
same,IC50,[4],> 100 µM
same,selectivity ratio,[5],> 54.9
same,CC50 at 40 h,[6],> 100 µM
same,IC50,[7],23.4 µM
same,IC50,[8],1.82 µM
same,IC50,[9],> 100 µM
CC1(C)CC[C@]2(C(=O)NCc3cn([C@@H]4O[C@H](CO)[C@@H](O[C@H]5O[C@H](CO)[C@@H](O)[C@H](O)[C@H]5O)[C@H](O)[C@H]4O)nn3)CC[C@]3(C)C(=CC[C@@H]4[C@@]5(C)CC[C@H](O)C(C)(C)[C@@H]5CC[C@]43C)[C@@H]2C1,Activity,[1],Non-Toxic
CC(=O)OC[C@H]1O[C@@H](n2cc(CNC(=O)[C@]34CCC(C)(C)C[C@H]3C3=CC[C@@H]5[C@@]6(C)CC[C@H](O)C(C)(C)[C@@H]6CC[C@@]5(C)[C@]3(C)CC4)nn2)[C@H](OC(C)=O)[C@@H](OC(C)=O)[C@@H]1O[C@H]1O[C@H](COC(C)=O)[C@@H](O[C@H]2O[C@H](COC(C)=O)[C@@H](OC(C)=O)[C@H](OC(C)=O)[C@H]2OC(C)=O)[C@H](OC(C)=O)[C@H]1OC(C)=O,Activity,[10],inactive
same,Activity,[1],Non-Toxic
CC(=O)OC[C@H]1O[C@H](n2cc(CNC(=O)[C@]34CCC(C)(C)C[C@H]3C3=CC[C@@H]5[C@@]6(C)CC[C@H](O)C(C)(C)[C@@H]6CC[C@@]5(C)[C@]3(C)CC4)nn2)[C@@H](OC(C)=O)[C@@H](OC(C)=O)[C@@H]1OC(C)=O,"viability at 40 h, 100 µM",[11],> 75%
same,selectivity ratio,[5],> 13.8
same,CC50 at 40 h,[6],> 100 µM
same,inhibition at 100 µM,[2],> 75%
same,Activity,[1],Non-Toxic
same,IC50,[8],7.22 µM
CC1(C)CC[C@]2(C(=O)NCc3cn([C@@H]4O[C@H](CO)[C@H](O)[C@H](O)[C@H]4O)nn3)CC[C@]3(C)C(=CC[C@@H]4[C@@]5(C)CC[C@H](O)C(C)(C)[C@@H]5CC[C@]43C)[C@@H]2C1,Activity,[1],Non-Toxic
CC1(C)CC[C@]2(C(=O)NCc3cn([C@@H]4O[C@H](CO)[C@@H](O[C@H]5O[C@H](CO)[C@@H](O[C@H]6O[C@H](CO)[C@@H](O)[C@H](O)[C@H]6O)[C@H](O)[C@H]5O)[C@H](O)[C@H]4O)nn3)CC[C@]3(C)C(=CC[C@@H]4[C@@]5(C)CC[C@H](O)C(C)(C)[C@@H]5CC[C@]43C)[C@@H]2C1,Activity,[10],inactive
same,Activity,[1],Non-Toxic
CC(=O)OC[C@H]1O[C@@H](n2cc(CNC(=O)[C@]34CCC(C)(C)C[C@H]3C3=CC[C@@H]5[C@@]6(C)CC[C@H](O)C(C)(C)[C@@H]6CC[C@@]5(C)[C@]3(C)CC4)nn2)[C@H](OC(C)=O)[C@@H](OC(C)=O)[C@@H]1O[C@@H]1O[C@H](COC(C)=O)[C@@H](OC(C)=O)[C@H](OC(C)=O)[C@H]1OC(C)=O,Activity,[1],Non-Toxic
CC(=O)O[C@@H]1[C@@H](OC(C)=O)[C@H](C)O[C@@H](n2cc(CNC(=O)[C@]34CCC(C)(C)C[C@H]3C3=CC[C@@H]5[C@@]6(C)CC[C@H](O)C(C)(C)[C@@H]6CC[C@@]5(C)[C@]3(C)CC4)nn2)[C@@H]1OC(C)=O,Activity,[1],Non-Toxic
CC1(C)CC[C@]2(C(=O)NCc3cn([C@@H]4O[C@H](CO)[C@@H](O[C@@H]5O[C@H](CO)[C@@H](O)[C@H](O)[C@H]5O)[C@H](O)[C@H]4O)nn3)CC[C@]3(C)C(=CC[C@@H]4[C@@]5(C)CC[C@H](O)C(C)(C)[C@@H]5CC[C@]43C)[C@@H]2C1,Activity,[1],Non-Toxic
C[C@@H]1O[C@@H](n2cc(CNC(=O)[C@]34CCC(C)(C)C[C@H]3C3=CC[C@@H]5[C@@]6(C)CC[C@H](O)C(C)(C)[C@@H]6CC[C@@]5(C)[C@]3(C)CC4)nn2)[C@H](O)[C@H](O)[C@H]1O,inhibition at 100 µM,[2],75%
same,Activity,[1],Toxic
CC(=O)OC[C@H]1O[C@@H](n2cc(CNC(=O)[C@]34CCC(C)(C)C[C@H]3C3=CC[C@@H]5[C@@]6(C)CC[C@H](O)C(C)(C)[C@@H]6CC[C@@]5(C)[C@]3(C)CC4)nn2)[C@H](OC(C)=O)[C@@H](OC(C)=O)[C@H]1OC(C)=O,inhibition at 100 µM,[2],75%
same,Activity,[1],Toxic
CC1(C)CC[C@]2(C(=O)NCc3cn([C@@H]4OC[C@H](O)[C@H](O)[C@H]4O)nn3)CC[C@]3(C)C(=CC[C@@H]4[C@@]5(C)CC[C@H](O)C(C)(C)[C@@H]5CC[C@]43C)[C@@H]2C1,"viability at 40 h, 100 µM",[11],> 75%
same,selectivity ratio,[5],> 7.73
same,CC50 at 40 h,[6],> 100 µM
same,inhibition at 100 µM,[2],> 75%
same,Activity,[1],Non-Toxic
same,IC50,[8],12.9 µM
CC(=O)OC[C@H]1O[C@@H](O[C@H]2[C@H](OC(C)=O)[C@@H](OC(C)=O)[C@H](n3cc(CNC(=O)[C@]45CCC(C)(C)C[C@H]4C4=CC[C@@H]6[C@@]7(C)CC[C@H](O)C(C)(C)[C@@H]7CC[C@@]6(C)[C@]4(C)CC5)nn3)O[C@@H]2COC(C)=O)[C@H](OC(C)=O)[C@@H](OC(C)=O)[C@H]1OC(C)=O,Activity,[1],Non-Toxic
CC(=O)OC[C@H]1O[C@@H](n2cc(CNC(=O)[C@]34CCC(C)(C)C[C@H]3C3=CC[C@@H]5[C@@]6(C)CC[C@H](O)C(C)(C)[C@@H]6CC[C@@]5(C)[C@]3(C)CC4)nn2)[C@H](OC(C)=O)[C@@H](OC(C)=O)[C@@H]1O[C@H]1O[C@H](COC(C)=O)[C@@H](OC(C)=O)[C@H](OC(C)=O)[C@H]1OC(C)=O,Activity,[1],Non-Toxic
CC(=O)OC[C@H]1O[C@@H](n2cc(CNC(=O)[C@]34CCC(C)(C)C[C@H]3C3=CC[C@@H]5[C@@]6(C)CC[C@H](O)C(C)(C)[C@@H]6CC[C@@]5(C)[C@]3(C)CC4)nn2)[C@H](OC(C)=O)[C@@H](OC(C)=O)[C@@H]1OC(C)=O,Activity,[1],Non-Toxic
CC1(C)CC[C@]2(C(=O)O)CC[C@]3(C)C(=CC[C@@H]4[C@@]5(C)CC[C@H](O)C(C)(C)[C@@H]5CC[C@]43C)[C@@H]2C1 [OLEANOLIC_ACID],selectivity ratio,[5],> 1.38
same,CC50 at 40 h,[6],> 100 µM
same,IC50,[8],72.2 µM
CC(=O)O[C@@H]1[C@@H](OC(C)=O)[C@H](OC(C)=O)CO[C@H]1n1cc(CNC(=O)[C@]23CCC(C)(C)C[C@H]2C2=CC[C@@H]4[C@@]5(C)CC[C@H](O)C(C)(C)[C@@H]5CC[C@@]4(C)[C@]2(C)CC3)nn1,Activity,[1],Non-Toxic
